Reference: ChEMBL document CHEMBL3808293, “Antiproliferative activity and apoptosis inducing effects of nitric oxide donating derivatives of evodiamine” (Bioorg Med Chem, 2016)
One block for each molecule: values may come before it. Activity calls are given as the source filed them. The calls are words filed in the database; no cut-off is given here.

Legend:
[1] = tested on: Bel-7402; test: Induction of mitochondrial membrane depolarization in human Bel7402 cells after 72 hrs by JC-1 staining based flow cytometry; format: functional, cell-based
[2] = Cell cycle arrest in human Bel7402 cells assessed as accumulation at S phase at 3 uM after 24 hrs by propidium iodide staining based flow cytometry (reference value: 33.7%); format: functional; conditions: Bel-7402
[3] = tested on: Bel-7402; test: Induction of apoptosis in human Bel7402 cells assessed as increase in caspase-3 expression at 1 to 3 uM after 72 hrs by Western blot analysis; format: functional, cell-based
Summary of the method: (§1)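 Bel-7402 cells exposed to different doses for 72 h, lysed, and protein content determined. Lysates separated on 10% SDS-PAGE and transferred to nitrocellulose. Membranes probed with monoclonal primary antibodies, then HRP-conjugated secondary antibodies, with ECL detection.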

[4] = tested on: Bel-7402; test: Induction of mitochondrial membrane depolarization in human Bel7402 cells at 1 uM after 72 hrs by JC-1 staining based flow cytometry (reference value: 4.26%); format: functional
[5] = tested on: Bel-7402; test: Induction of mitochondrial membrane depolarization in human Bel7402 cells at 3 uM after 72 hrs by JC-1 staining based flow cytometry (reference value: 4.26%); format: functional
[6] = Cell cycle arrest in human Bel7402 cells assessed as accumulation at S phase at 2 uM after 24 hrs by propidium iodide staining based flow cytometry (reference value: 33.7%); format: functional; conditions: Bel-7402
[7] = Cell cycle arrest in human Bel7402 cells assessed as accumulation at G1 phase at 1 uM after 24 hrs by propidium iodide staining based flow cytometry (reference value: 43.13%); format: functional; conditions: Bel-7402
[8] = tested on: BGC-823; test: Induction of NO release in human BGC823 cells at 100 uM incubated for 1 hr by Griess assay; format: functional
Summary of the method: (§2)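 Cells exposed to 100 μM compound; the methods give 150 min, the results text 1 h. Cell lysates mixed with Griess reagent 10 min at 37 °C, absorbance read at 540 nm. Nitrite quantified against a sodium nitrite standard curve; 0.4% DMSO-treated cells gave background. Mean ± SD of three independent experiments.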

[9] = Cell cycle arrest in human Bel7402 cells assessed as accumulation at G2 phase at 3 uM after 24 hrs by propidium iodide staining based flow cytometry (reference value: 23.17%); format: functional; conditions: Bel-7402
[10] = Antiproliferative activity against human Bel7402 cells after 72 hrs by MTT assay; format: functional, cell-based; conditions: Bel-7402, 72 h
Summary of the method: (§3)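 Cells pre-incubated 24 h at 37 °C, 5% CO2, then exposed to compounds for 72 h. MTT (5 mg/mL solution) added for a further 4 h, formazan dissolved in DMSO, OD read at 570 nm. Negative reference 0.1% DMSO; evodiamine and 5-Fu as positive references. IC50 is the concentration inhibiting 50% of growth; mean ± SD of three independent experiments.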

[11] = tested on: Bel-7402; test: Induction of apoptosis in human Bel7402 cells assessed as live cells at 2 uM after 72 hrs by Annexin V-FITC/propidium iodide staining based flow cytometry (reference value: 88.31%); format: functional
[12] = tested on: Bel-7402; test: Induction of apoptosis in human Bel7402 cells after 72 hrs by Annexin V-FITC/propidium iodide staining based flow cytometry; format: functional, cell-based
[13] = Induction of apoptosis in human Bel7402 cells assessed as upregulation of Bax expression at 1 to 3 uM after 72 hrs by Western blot analysis; format: functional, cell-based; conditions: Bel-7402; summary of the method: as §1
[14] = Antiproliferative activity against human L02 cells after 72 hrs by MTT assay; format: cell-based; conditions: L02, 72 h; summary of the method: as §3
[15] = tested on: Bel-7402; test: Induction of apoptosis in human Bel7402 cells assessed as necrotic cells at 3 uM after 72 hrs by Annexin V-FITC/propidium iodide staining based flow cytometry (reference value: 2.48%); format: functional
[16] = tested on: L02; test: Induction of NO release in human L02 cells at 100 uM incubated for 1 hr by Griess assay; format: functional; summary of the method: as §2
[17] = tested on: Bel-7402; test: Induction of apoptosis in human Bel7402 cells assessed as early apoptotic cells at 2 uM after 72 hrs by Annexin V-FITC/propidium iodide staining based flow cytometry (reference value: 6.66%); format: functional
[18] = tested on: Bel-7402; test: Induction of apoptosis in human Bel7402 cells assessed as increase in cytochrome-C level at 1 to 3 uM after 72 hrs by Western blot analysis; format: functional, cell-based; summary of the method: as §1
[19] = Cell cycle arrest in human Bel7402 cells assessed as accumulation at G1 phase at 3 uM after 24 hrs by propidium iodide staining based flow cytometry (reference value: 43.13%); format: functional; conditions: Bel-7402
[20] = tested on: Bel-7402; test: Induction of apoptosis in human Bel7402 cells assessed as necrotic cells at 2 uM after 72 hrs by Annexin V-FITC/propidium iodide staining based flow cytometry (reference value: 2.48%); format: functional
[21] = Induction of apoptosis in human Bel7402 cells assessed as upregulation of FAS protein expression at 1 to 3 uM after 72 hrs by Western blot analysis; format: functional, cell-based; conditions: Bel-7402; summary of the method: as §1
[22] = Antiproliferative activity against human BGC823 cells after 72 hrs by MTT assay; format: functional, cell-based; conditions: BGC-823, 72 h; summary of the method: as §3
[23] = Cell cycle arrest in human Bel7402 cells assessed as accumulation at S phase at 1 uM after 24 hrs by propidium iodide staining based flow cytometry (reference value: 33.7%); format: functional; conditions: Bel-7402
[24] = tested on: Bel-7402; test: Induction of apoptosis in human Bel7402 cells assessed as live cells at 3 uM after 72 hrs by Annexin V-FITC/propidium iodide staining based flow cytometry (reference value: 88.31%); format: functional
[25] = Cell cycle arrest in human Bel7402 cells assessed as accumulation at G2 phase at 2 uM after 24 hrs by propidium iodide staining based flow cytometry (reference value: 23.17%); format: functional; conditions: Bel-7402
[26] = tested on: Bel-7402; test: Induction of apoptosis in human Bel7402 cells assessed as early apoptotic cells at 1 uM after 72 hrs by Annexin V-FITC/propidium iodide staining based flow cytometry (reference value: 6.66%); format: functional
[27] = Cell cycle arrest in human Bel7402 cells assessed as accumulation at G2 phase at 1 uM after 24 hrs by propidium iodide staining based flow cytometry (reference value: 23.17%); format: functional; conditions: Bel-7402
[28] = tested on: Bel-7402; test: Induction of apoptosis in human Bel7402 cells assessed as late apoptotic cells at 3 uM after 72 hrs by Annexin V-FITC/propidium iodide staining based flow cytometry (reference value: 2.55%); format: functional
[29] = tested on: Bel-7402; test: Induction of apoptosis in human Bel7402 cells assessed as increase in caspase-9 expression at 1 to 3 uM after 72 hrs by Western blot analysis; format: functional, cell-based; summary of the method: as §1
[30] = Cell cycle arrest in human Bel7402 cells assessed as accumulation at G1 phase at 2 uM after 24 hrs by propidium iodide staining based flow cytometry (reference value: 43.13%); format: functional; conditions: Bel-7402
[31] = tested on: Bel-7402; test: Induction of apoptosis in human Bel7402 cells assessed as late apoptotic cells at 2 uM after 72 hrs by Annexin V-FITC/propidium iodide staining based flow cytometry (reference value: 2.55%); format: functional
[32] = tested on: Bel-7402; test: Induction of apoptosis in human Bel7402 cells assessed as increase in caspase-8 expression at 1 to 3 uM after 72 hrs by Western blot analysis; format: functional, cell-based; summary of the method: as §1
[33] = tested on: Bel-7402; test: Induction of mitochondrial membrane depolarization in human Bel7402 cells at 2 uM after 72 hrs by JC-1 staining based flow cytometry (reference value: 4.26%); format: functional
[34] = tested on: Bel-7402; test: Induction of apoptosis in human Bel7402 cells assessed as necrotic cells at 1 uM after 72 hrs by Annexin V-FITC/propidium iodide staining based flow cytometry (reference value: 2.48%); format: functional
[35] = tested on: Bel-7402; test: Induction of apoptosis in human Bel7402 cells assessed as down regulation of Bcl-2 expression at 1 to 3 uM after 72 hrs by Western blot analysis; format: functional, cell-based; summary of the method: as §1
[36] = tested on: Bel-7402; test: Induction of apoptosis in human Bel7402 cells assessed as early apoptotic cells at 3 uM after 72 hrs by Annexin V-FITC/propidium iodide staining based flow cytometry (reference value: 6.66%); format: functional
[37] = tested on: Bel-7402; test: Induction of NO release in human Bel7402 cells at 100 uM incubated for 1 hr by Griess assay; format: functional; summary of the method: as §2
[38] = tested on: A549; test: Antiproliferative activity against human A549 cells after 72 hrs by MTT assay; format: functional, cell-based; conditions: A549, 72 h; summary of the method: as §3
[39] = tested on: Bel-7402; test: Induction of apoptosis in human Bel7402 cells assessed as live cells at 1 uM after 72 hrs by Annexin V-FITC/propidium iodide staining based flow cytometry (reference value: 88.31%); format: functional
[40] = tested on: Bel-7402; test: Induction of apoptosis in human Bel7402 cells assessed as late apoptotic cells at 1 uM after 72 hrs by Annexin V-FITC/propidium iodide staining based flow cytometry (reference value: 2.55%); format: functional

IC50 [38]: 2.31 µM
SMILES: CN1c2ccccc2C(=O)N2CCc3c(n(CCCCCCOc4no[n+]([O-])c4S(=O)(=O)c4ccccc4)c4ccccc34)C21 (centres undefined)
Activity [1]: Dose-dependent effect
Activity [2]: 51.5%
Activity [3]: Active
Activity [4]: 13.5%
Activity [5]: 44.37%
Activity [6]: 47.3%
Activity [7]: 44.9%
Activity [8]: 87.3 µM
Activity [9]: 5.9%
IC50 [10]: 2.1 µM
Activity [11]: 58.88%
Activity [12]: Dose-dependent effect
Activity [13]: Active
IC50 [14]: > 100 µM
Activity [15]: 6.69%
Activity [16]: 26 µM
Activity [17]: 20.98%
Activity [18]: Active
Activity [19]: 42.6%
Activity [20]: 4.74%
Activity [21]: Active
IC50 [22]: 70 nM
Activity [23]: 39.3%
Activity [24]: 40.74%
Activity [25]: 10%
Activity [26]: 15.92%
Activity [27]: 15.7%
Activity [28]: 28.2%
Activity [29]: Active
Activity [30]: 42.6%
Activity [31]: 15.4%
Activity [32]: Active
Activity [33]: 26.57%
Activity [34]: 2.73%
Activity [35]: Active
Activity [36]: 24.37%
Activity [37]: 82.2 µM
Activity [39]: 77.63%
Activity [40]: 3.71%

IC50 [38]: > 100 µM
SMILES: CN1c2ccccc2C(=O)N2CCc3c(n(CCCO[N+](=O)[O-])c4ccccc34)C21 (centres undefined)
Activity [8]: 83.8 µM
IC50 [10]: 12.8 µM
IC50 [14]: > 100 µM
Activity [16]: 19.4 µM
IC50 [22]: > 100000 nM
Activity [37]: 78.5 µM

IC50 [38]: 3.04 µM
SMILES: CN1c2ccccc2C(=O)N2CCc3c(n(CCOC(=O)CCC(=O)OCCOc4no[n+]([O-])c4S(=O)(=O)c4ccccc4)c4ccccc34)C21 (centres undefined)
Activity [8]: 93.5 µM
IC50 [10]: 1.54 µM
IC50 [14]: 17.1 µM
Activity [16]: 6.59 µM
IC50 [22]: 20 nM
Activity [37]: 88.7 µM

IC50 [38]: 5.32 µM
SMILES: CN1c2ccccc2C(=O)N2CCc3c(n(CCCOC(=O)CCC(=O)OCCOc4no[n+]([O-])c4S(=O)(=O)c4ccccc4)c4ccccc34)C21 (centres undefined)
Activity [8]: 97.6 µM
IC50 [10]: 4.65 µM
IC50 [14]: 6.38 µM
Activity [16]: 18 µM
IC50 [22]: 60 nM
Activity [37]: 97 µM

IC50 [38]: > 100 µM
SMILES: CN1c2ccccc2C(=O)N2CCc3c(n(CCCCCCO[N+](=O)[O-])c4ccccc34)C21 (centres undefined)
Activity [8]: 100 µM
IC50 [10]: 28.8 µM
IC50 [14]: > 100 µM
Activity [16]: 16.4 µM
IC50 [22]: > 100000 nM
Activity [37]: 104 µM

IC50 [38]: 24.7 µM
SMILES: COC(=O)CCC(=O)OCCOc1no[n+]([O-])c1S(=O)(=O)c1ccccc1
IC50 [10]: 27.9 µM
IC50 [14]: 43.3 µM
IC50 [22]: 21400 nM

IC50 [38]: 27.9 µM
SMILES: O=C(O)CCC(=O)OCCOc1no[n+]([O-])c1S(=O)(=O)c1ccccc1
IC50 [10]: 21.4 µM
IC50 [14]: 38.7 µM
IC50 [22]: 18000 nM

IC50 [38]: 5.85 µM
SMILES: CN1c2ccccc2C(=O)N2CCc3c(n(CCCOc4no[n+]([O-])c4S(=O)(=O)c4ccccc4)c4ccccc34)C21 (centres undefined)
Activity [8]: 83.6 µM
IC50 [10]: 6.21 µM
IC50 [14]: 2.35 µM
Activity [16]: 16.4 µM
IC50 [22]: 80 nM
Activity [37]: 83.1 µM

IC50 [38]: 0.23 µM
SMILES: CN1c2ccccc2C(=O)N2CCc3c(n(CCOc4no[n+]([O-])c4S(=O)(=O)c4ccccc4)c4ccccc34)C21 (centres undefined)
Activity [8]: 78.8 µM
IC50 [10]: 0.55 µM
IC50 [14]: 0.02 µM
Activity [16]: 18.5 µM
IC50 [22]: 20 nM
Activity [37]: 77.5 µM

IC50 [38]: 0.98 µM
SMILES: CN1c2ccccc2C(=O)N2CCc3c([nH]c4ccccc34)C21 (centres undefined)
IC50 [10]: 1.23 µM
IC50 [14]: 0.34 µM
IC50 [22]: 1160 nM
